Drawing on ChEMBL document CHEMBL4020839, “Class I HDAC Inhibitors Display Different Antitumor Mechanism in Leukemia and Prostatic Cancer Cells Depending on Their p53 Status” (J Med Chem, 2018), this text covers IC50, Activity and inhibition for one compound.

Usually IC50 stands for the concentration needed to halve the response being measured.

Calls of active or inactive are those of the source. The rule behind the calls is not given here.

The target of one experiment is T1, Histone deacetylase 7 (Homo sapiens, UniProt Q8WUI4).
T1 sequence (Q8WUI4 whole entry): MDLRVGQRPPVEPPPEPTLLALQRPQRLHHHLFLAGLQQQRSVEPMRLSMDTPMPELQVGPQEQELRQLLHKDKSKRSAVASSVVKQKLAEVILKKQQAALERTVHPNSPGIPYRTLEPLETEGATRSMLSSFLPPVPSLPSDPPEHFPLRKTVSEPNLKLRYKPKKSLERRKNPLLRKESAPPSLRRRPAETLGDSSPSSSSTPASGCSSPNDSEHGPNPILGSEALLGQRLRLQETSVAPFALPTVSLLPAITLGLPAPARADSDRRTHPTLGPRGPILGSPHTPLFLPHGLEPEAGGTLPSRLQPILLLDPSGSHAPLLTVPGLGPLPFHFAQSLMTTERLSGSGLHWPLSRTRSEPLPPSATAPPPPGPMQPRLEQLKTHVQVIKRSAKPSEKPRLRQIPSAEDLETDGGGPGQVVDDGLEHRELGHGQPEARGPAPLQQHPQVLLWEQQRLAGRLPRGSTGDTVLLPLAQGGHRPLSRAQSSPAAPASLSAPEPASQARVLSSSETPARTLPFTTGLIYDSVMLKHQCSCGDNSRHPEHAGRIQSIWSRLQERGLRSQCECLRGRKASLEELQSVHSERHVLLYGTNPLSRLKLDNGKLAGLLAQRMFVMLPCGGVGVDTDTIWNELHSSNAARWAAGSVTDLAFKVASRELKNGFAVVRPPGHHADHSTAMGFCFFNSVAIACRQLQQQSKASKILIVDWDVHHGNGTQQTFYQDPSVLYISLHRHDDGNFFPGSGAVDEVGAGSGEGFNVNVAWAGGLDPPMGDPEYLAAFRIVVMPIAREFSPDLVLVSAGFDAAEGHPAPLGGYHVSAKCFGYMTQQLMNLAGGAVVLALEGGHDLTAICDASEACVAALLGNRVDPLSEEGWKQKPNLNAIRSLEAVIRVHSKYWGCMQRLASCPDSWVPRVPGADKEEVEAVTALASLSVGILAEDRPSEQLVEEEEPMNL
Nature of the experiment: Inhibition of recombinant human N-terminal GST-tagged HDAC7 (518-end residues) expressed in baculovirus expression system using Boc-Lys(trifluoroacetyl)-AMC as substrate preincubated for 1 hr followed by substrate addition measured after 2 hrs by fluorescence assay. The procedure, abridged:
(§1)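 Recombinant HDAC incubated with serial compound dilutions at 30 °C for 1 h. Reaction run 2 h at 30 °C, stopped with developer containing trypsin and TSA. Fluorescence read after 30 min at 360/460 nm. Inhibition relative to control wells; IC50 from variable-slope fit.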

The next experiment concerns the target Histone deacetylase 9 (Homo sapiens, UniProt Q9UKV0). Nature of the experiment: Inhibition of recombinant human C-terminal His-tagged HDAC9 (604 to 1066 residues) expressed in baculovirus expression system using Boc-Lys(trifluoroacetyl)-AMC as substrate preincubated for 1 hr followed by substrate addition measured after 2 hrs by fluorescence assay. The procedure, abridged: as §1

Experiment [1] deals with MV4-11. Nature of the experiment: Downregulation of HDAC6 protein expression in human MV4-11 cells at >= 0.5 uM after 24 hrs by Western blot analysis. The experiment is classed as functional, cell-based. The procedure, abridged:
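MV4-11 cells treated 24 h at 0.25, 0.5, 1 and 2 μM, with 5 μM SAHA as reference. RIPA lysates normalized by BCA, run on 4–12% Bis-Tris gels, probed with primary antibodies at 1/1000 overnight at 4 °C. HDAC6 and acetylated histones/tubulin detected; actin as loading control. Representative of n = 2.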
Background: Immunoblotting shows a protein as a band on a membrane.

Experiment [2] has as its target T2, Histone deacetylase 2 (Homo sapiens, UniProt Q92769). The experiment in a line: Inhibition of full length recombinant human C-terminal FLAG/His-tagged HDAC2 expressed in baculovirus expression system using Boc-Lys(acetyl)-AMC as substrate preincubated for 1 hr followed by substrate addition measured after 2 hrs by fluorescence assay. The procedure, abridged:
as §1

A further experiment concerns the target T3, Histone deacetylase 8 (Homo sapiens, UniProt Q9BY41).
T3 sequence (Q9BY41 whole entry): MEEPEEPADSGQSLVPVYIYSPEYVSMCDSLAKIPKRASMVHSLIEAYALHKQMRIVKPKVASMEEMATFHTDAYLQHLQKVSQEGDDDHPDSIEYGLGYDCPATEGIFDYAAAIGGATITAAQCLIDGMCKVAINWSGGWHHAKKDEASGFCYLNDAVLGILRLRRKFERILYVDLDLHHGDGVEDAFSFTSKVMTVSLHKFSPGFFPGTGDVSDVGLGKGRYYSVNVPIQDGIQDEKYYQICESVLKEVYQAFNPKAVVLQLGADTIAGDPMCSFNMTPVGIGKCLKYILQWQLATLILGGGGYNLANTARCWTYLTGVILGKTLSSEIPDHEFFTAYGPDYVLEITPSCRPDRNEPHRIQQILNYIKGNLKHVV
The experiment in a line: Inhibition of full length recombinant human C-terminal His-tagged HDAC8 expressed in baculovirus expression system using Boc-Lys(trifluoroacetyl)-AMC as substrate preincubated for 1 hr followed by substrate addition measured after 2 hrs by fluorescence assay. The procedure, abridged: as §1

The test system of experiment [3] is PC-3. Nature of the experiment: Induction of morphological changes in human PC3 cells at 2 to 10 uM after 48 hrs by phase contrast microscopic method. It is filed as functional, cell-based. The procedure, abridged: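 PC-3 cells treated 48 h with vehicle (DMSO), 2 μM or 10 μM and examined by phase-contrast light microscopy for morphology. Representative of n = 2.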

Experiment [4] has as its system MV4-11. The experiment in a line: Induction of apoptosis in human MV4-11 cells assessed as increase in cleaved caspase-3 level at 1 to 2 uM after 24 hrs by Western blot method. The experiment is classed as functional, cell-based. The procedure, abridged:
(§2)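 MV4-11 (1,500,000/well) or PC-3 (300,000/well) grown 12 h, then treated 24 h at 1 and 2 μM, with 5 μM SAHA as reference. RIPA lysis, sonication and centrifugation, BCA normalization. NuPAGE 4–12% Bis-Tris gel in MES, transfer, primary antibodies 1/1000 overnight at 4 °C. Actin as loading control.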

Experiment [5] has as its system PC-3. The experiment in a line: Induction of apoptosis in human PC3 cells assessed as increase in cleaved PARP level at 1 to 2 uM after 24 hrs by Western blot method. The experiment is classed as functional, cell-based. The procedure, abridged: as §2
The test system of experiment [6] is MV4-11. Nature of the experiment: Downregulation of HDAC1 protein expression in human MV4-11 cells at 1 to 2 uM after 24 hrs by Western blot method. It is filed as functional, cell-based. The procedure, abridged:
as §2

Experiment [7] deals with MV4-11. Nature of the experiment: Induction of p53 degradation in human MV4-11 cells up to 2 uM up to 6 hrs by Western blot analysis. The experiment is classed as functional, cell-based.
Experiment [8] has as its system MV4-11. Nature of the experiment: Induction of p53 degradation in human MV4-11 cells up to 500 nM after 6 hrs in presence of proteasome inhibitor bortezomib by Western blot analysis. It is filed as functional, cell-based.
The target of the next experiment is Histone deacetylase 1 (Homo sapiens, UniProt Q13547). Conditions: 0.25 to 2 uM.
Histone deacetylase 1, sequence (Q13547 whole entry): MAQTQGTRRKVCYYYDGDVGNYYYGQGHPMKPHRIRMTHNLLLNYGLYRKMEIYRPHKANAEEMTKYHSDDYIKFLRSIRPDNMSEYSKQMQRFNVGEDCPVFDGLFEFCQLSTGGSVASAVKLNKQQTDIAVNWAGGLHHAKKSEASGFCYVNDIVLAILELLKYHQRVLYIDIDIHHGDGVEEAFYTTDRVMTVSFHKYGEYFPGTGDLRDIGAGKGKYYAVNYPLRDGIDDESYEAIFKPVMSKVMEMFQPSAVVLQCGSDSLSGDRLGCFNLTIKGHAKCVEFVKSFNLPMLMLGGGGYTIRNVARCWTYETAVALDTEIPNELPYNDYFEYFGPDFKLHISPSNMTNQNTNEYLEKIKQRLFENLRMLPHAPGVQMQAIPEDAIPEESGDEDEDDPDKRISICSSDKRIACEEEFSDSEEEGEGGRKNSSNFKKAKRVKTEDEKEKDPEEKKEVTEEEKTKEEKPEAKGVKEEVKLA
The target of experiment [9] is T2, Histone deacetylase 2. Conditions: 0.25 to 2 uM.

T2 sequence (Q92769 whole entry): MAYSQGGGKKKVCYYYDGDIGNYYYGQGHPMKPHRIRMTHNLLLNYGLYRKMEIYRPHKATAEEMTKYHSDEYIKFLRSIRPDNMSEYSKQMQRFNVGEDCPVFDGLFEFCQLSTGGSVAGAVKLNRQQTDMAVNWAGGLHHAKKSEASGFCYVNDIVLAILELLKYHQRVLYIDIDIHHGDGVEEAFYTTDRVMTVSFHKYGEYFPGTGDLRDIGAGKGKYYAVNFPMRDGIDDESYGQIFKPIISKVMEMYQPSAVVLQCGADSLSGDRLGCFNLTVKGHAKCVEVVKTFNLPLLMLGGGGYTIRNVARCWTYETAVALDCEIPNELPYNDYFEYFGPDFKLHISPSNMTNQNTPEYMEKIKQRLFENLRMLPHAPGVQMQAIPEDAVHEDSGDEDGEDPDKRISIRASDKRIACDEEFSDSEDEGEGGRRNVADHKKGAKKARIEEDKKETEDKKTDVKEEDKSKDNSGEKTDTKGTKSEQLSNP
Histone deacetylase 9, sequence (Q9UKV0 whole entry, the tested form may be a part): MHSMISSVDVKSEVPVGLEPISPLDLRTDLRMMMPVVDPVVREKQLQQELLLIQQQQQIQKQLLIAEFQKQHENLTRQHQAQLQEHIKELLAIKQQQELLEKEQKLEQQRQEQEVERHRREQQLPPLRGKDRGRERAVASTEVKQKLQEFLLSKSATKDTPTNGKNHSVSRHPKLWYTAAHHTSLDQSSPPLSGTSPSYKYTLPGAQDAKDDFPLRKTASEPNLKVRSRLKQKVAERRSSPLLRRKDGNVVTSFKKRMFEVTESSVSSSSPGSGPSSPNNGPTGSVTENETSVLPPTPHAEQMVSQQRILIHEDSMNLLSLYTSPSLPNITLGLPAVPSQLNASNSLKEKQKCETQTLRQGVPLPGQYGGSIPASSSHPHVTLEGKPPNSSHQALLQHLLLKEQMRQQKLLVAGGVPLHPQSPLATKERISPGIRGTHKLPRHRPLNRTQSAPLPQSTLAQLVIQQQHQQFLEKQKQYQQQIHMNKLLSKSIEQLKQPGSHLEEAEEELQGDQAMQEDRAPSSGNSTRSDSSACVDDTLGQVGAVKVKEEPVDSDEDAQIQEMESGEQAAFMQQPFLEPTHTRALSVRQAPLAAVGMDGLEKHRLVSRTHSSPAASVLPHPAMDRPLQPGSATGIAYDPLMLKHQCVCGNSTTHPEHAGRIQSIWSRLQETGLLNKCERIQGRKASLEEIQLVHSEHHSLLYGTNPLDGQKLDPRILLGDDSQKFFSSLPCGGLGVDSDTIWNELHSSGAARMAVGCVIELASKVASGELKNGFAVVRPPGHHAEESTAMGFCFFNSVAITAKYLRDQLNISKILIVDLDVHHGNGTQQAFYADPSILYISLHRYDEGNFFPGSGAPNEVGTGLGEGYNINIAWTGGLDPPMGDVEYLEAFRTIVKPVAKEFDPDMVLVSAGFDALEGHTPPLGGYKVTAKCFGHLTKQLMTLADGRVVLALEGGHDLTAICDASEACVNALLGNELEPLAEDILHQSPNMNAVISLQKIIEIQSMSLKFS

In the case of `CCCNNC(=O)c1ccc(NC(=O)[C@H](Cc2c[nH]c3ccccc23)NC(=O)c2ccc(OC)cc2)cc1`, the IC50 on Histone deacetylase 7 is over 50000 nM; at Histone deacetylase 9 it was over 50000 nM; on Histone deacetylase 2 [2], 28 nM; at Histone deacetylase 8, 626 nM. For the same compound, the outcome with MV4-11 [1], with MV4-11 [4] and in the experiment with MV4-11 [7] was Active. Also, the outcome in the experiment on PC-3 [3], in the experiment on PC-3 [5], in the experiment on MV4-11 [6] and in the experiment with MV4-11 [8] was inactive. Also, the inhibition entry at Histone deacetylase 1 and at Histone deacetylase 2 [9] was “Active” in each case.
